Measurements published in ChEMBL document CHEMBL2034874, “5-acetyl-2-arylbenzimidazoles as antiviral agents. Part 4” (Eur J Med Chem, 2012).

Legend:
[1] = Cytotoxicity against MDBK cells after 48 to 96 hrs by MTT assay; type: cell-based, Bos taurus; details: cattle
Procedure, shortened: (§1)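 Mock-infected MDBK (6×10^5 cells/mL, MEM-E with 10% horse serum) or BHK (1×10^6 cells/mL, MEM-E with 10% FBS) cells incubated with serial compound dilutions at 37 °C and 5% CO2. Viability measured by MTT after 48–96 h. CC50 by linear regression against untreated controls.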

[2] = Antiviral activity against BVDV1 NADL ATCC VR-534 infected in MDBK cells assessed as inhibition of virus-induced cytopathogenicity after 3 to 4 days by MTT assay; type: functional, cell-based, Bovine viral diarrhea virus 1-NADL; details: Bovine viral diarrhea virus isolates and strains, ATCC VR-534, MDBK
Procedure, shortened: (§2)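 BHK (5×10^4/well) or MDBK (3×10^4/well) cells grown to confluent monolayers overnight, infected at m.o.i. 0.01 in maintenance MEM-Earl with 0.5% inactivated FBS. Serially diluted compounds added after 1 h. Viability read by MTT after 3–4 days at 37 °C. Values are expressed as % of untreated controls, and EC50 is derived by linear regression. Duplicate samples.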

[3] = Cytotoxicity against BHK21 cells by MTT assay; type: cell-based, Mesocricetus auratus; details: hamster, BHK-21 cells; procedure, shortened: as §1
[4] = tested on: Yellow fever virus; test: Antiviral activity against Yellow fever virus 17D infected in BHK21 cells assessed as inhibition of virus-induced cytopathogenicity after 3 to 4 days by MTT assay; type: functional, cell-based; details: BHK-21
[5] = tested on: Mammalian orthoreovirus 1; test: Antiviral activity against Reovirus 1 3651 ATCC VR-214 infected in BHK21 cells assessed as inhibition of virus-induced cytopathogenicity after 3 to 4 days by MTT assay; type: functional, organism-based; details: Mammalian orthoreovirus 1, 3651 ATCC VR-214, BHK-21; procedure, shortened: as §2
[6] = Cytotoxicity against african green monkey Vero 76 cells after 48 to 96 hrs by MTT assay; type: cell-based; details: chlorocebus sabaeus
[7] = tested on: Coxsackievirus B5; test: Antiviral activity against Coxsackie virus type B5 Ohio-1 ATCC VR-29 infected in african green monkey Vero-76 cells assessed as reduction in viral plaque after 3 days by crystal violet staining; type: functional, organism-based; details: Enterovirus B, Ohio-1 ATCC VR-29, Vero 76, 72 h
Procedure, shortened: (§3)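 Vero-76 monolayers (2×10^5 cells/well) infected for 2 h at 50–100 PFU/well. Unadsorbed virus removed. D-MEM with 1% inactivated FBS, 0.75% methylcellulose and serial compound dilutions added. Incubation at 37 °C for 3 days (CVB-5, HSV-1) or 5 days (RSV). Fixed and stained with 50% ethanol/0.8% crystal violet, then plaques counted. EC50 by linear regression versus untreated controls.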

[8] = tested on: Poliovirus 1; test: Antiviral activity against Polio virus type 1 strain sabin ATCC VR-1562 infected in african green monkey Vero-76 cells assessed as reduction in viral plaque after 2 days by crystal violet staining; type: functional, cell-based, Human poliovirus 1 strain Sabin; details: Enterovirus C, ATCC VR-1562, Vero 76, 48 h
[9] = Antiviral activity against Human respiratory syncytial virus A2 ATCC VR-1540 infected in african green monkey Vero-76 cells assessed as reduction in viral plaque after 5 days by crystal violet staining; type: functional, cell-based; details: ATCC VR-1540, Vero 76, 120 h; procedure, shortened: as §3
[10] = tested on: Vesicular stomatitis Indiana virus; test: Antiviral activity against Vesicular stomatitis virus indiana ATCC VR-1540 infected in african green monkey Vero-76 cells assessed as reduction in viral plaque after 2 days by crystal violet staining; type: functional, organism-based; details: ATCC VR-1540, Vero 76, 48 h
[11] = tested on: Vaccinia virus; test: Antiviral activity against Vaccinia virus Elstree-Lister ATCC VR-1549 infected in african green monkey Vero-76 cells assessed as reduction in viral plaque after 3 days by crystal violet staining; type: functional, organism-based; details: Orthopoxvirus vaccinia, Elstree-Lister ATCC VR-1549, Vero 76, 72 h
[12] = tested on: Human alphaherpesvirus 1; test: Antiviral activity against Herpes simplex virus type 1 KOS ATCC VR-1493 infected in african green monkey Vero-76 cells assessed as reduction in viral plaque after 3 days by crystal violet staining; type: functional, organism-based; details: Human alphaherpesvirus 1, KOS ATCC VR1493, Vero 76, 72 h; procedure, shortened: as §3
[13] = Cytotoxicity against human MT4 cells after 96 hrs by MTT assay; type: cell-based
Procedure, shortened: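 Exponentially growing MT-4 cells seeded at 1×10^5 cells/mL in RPMI-1640 with 10% FBS and incubated with serial compound dilutions at 37 °C and 5% CO2. Viability measured by MTT after 96 h. CC50 by linear regression against untreated controls.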

[14] = tested on: Human immunodeficiency virus 1; test: Antiviral activity against HIV1 3B infected in human MT4 cells assessed as inhibition of virus-induced cytopathogenicity after 4 days by MTT assay; type: functional, organism-based; details: Human immunodeficiency virus 1, 3B, MT4, 96 h
Procedure, shortened: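 MT-4 cells (1×10^4/well) in RPMI with serial compound dilutions, infected with HIV-1 IIIB at 100 CCID50 (m.o.i. 0.01). Viability measured by MTT after 4 days at 37 °C. EC50 for 50% protection from cytopathogenicity obtained by linear regression against untreated controls.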

Structure (SMILES)	CC50 [1]	EC50 [2]	CC50 [3]	EC50 [4]	EC50 [5]	CC50 [6]	EC50 [7]	EC50 [8]	EC50 [9]	EC50 [10]	EC50 [11]	EC50 [12]	CC50 at 96 h [13]	EC50 [14]
C/C(=N\NC(N)=O)c1ccc2c(c1)nc(-c1ccccn1)n2C1CCCCC1	> 100 µM	> 100 µM	> 100 µM	> 100 µM	> 100 µM	> 100 µM	> 100 µM	> 100 µM	> 100 µM	> 100 µM	> 100 µM	> 100 µM		
CC(=O)c1ccc2[nH]c(-c3ccccc3)nc2c1	> 100 µM	100 µM	> 100 µM	> 100 µM	> 100 µM	> 100 µM	> 100 µM	> 100 µM	> 100 µM	> 100 µM	> 100 µM	> 100 µM		
C/C(=N\NC(N)=O)c1ccc2c(c1)nc(-c1ccccc1)n2C1CCCCC1	> 100 µM	> 100 µM	> 100 µM	> 100 µM	> 100 µM	> 100 µM	> 100 µM	> 100 µM	> 100 µM	> 100 µM	> 100 µM	> 100 µM		
C/C(=N\NC(N)=O)c1ccc2[nH]c(-c3ccc(C(F)(F)F)cc3)nc2c1	> 100 µM	45 µM	> 100 µM	> 100 µM	> 100 µM	> 100 µM	> 100 µM	> 100 µM	> 100 µM	> 100 µM	> 100 µM	> 100 µM		
Cc1cc2nc(-c3cccc4ccccc34)[nH]c2cc1C				6 µM										
COc1c(C)c2c(c(O)c1C/C=C(\C)CCC(=O)O)C(=O)OC2 [MYCOPHENOLIC ACID]						≥ 12.5 µM					1.5 µM			
C[C@@]1(O)[C@H](O)[C@@H](CO)O[C@H]1n1ccc(N)nc1=O			> 100 µM		16 µM									
O=[N+]([O-])c1ccc(-c2nc3cc(Cl)c(Cl)cc3[nH]2)cc1											0.1 µM			
C/C(=N\NC(N)=O)c1ccc2c(c1)nc(-c1ccoc1)n2C1CCCCC1	> 100 µM	100 µM												
C/C(=N\O)c1ccc2[nH]c(-c3ccccc3)nc2c1	> 100 µM	> 100 µM	> 100 µM	> 100 µM	> 100 µM	> 100 µM	> 100 µM	> 100 µM	> 100 µM	> 100 µM	> 100 µM	> 100 µM		
Clc1ccc2c(c1)nc(Cn1nc3ccccc3n1)n2C[C@H]1CCCN2CCCCC12 (some centres undefined)									0.03 µM					
C/C(=N\NC(N)=O)c1ccc2[nH]c(-c3ccoc3)nc2c1	> 100 µM	60 µM	> 100 µM	> 100 µM	> 100 µM	> 100 µM	> 100 µM	> 100 µM	> 100 µM	> 100 µM	> 100 µM	> 100 µM		
CC(=O)Nc1ccc(/C=C/c2nc3cc(C(F)(F)F)ccc3[nH]2)cc1									1 µM					
O=[N+]([O-])c1ccc2[nH]c(-c3ccccc3)nc2c1		1.5 µM												
Nc1nc2c(ncn2COCCO)c(=O)[nH]1 [ACYCLOVIR]						> 100 µM								
C/C(=N\NC(N)=O)c1ccc2c(c1)nc(-c1ccc(C(F)(F)F)cc1)n2C1CCCCC1	> 100 µM	> 100 µM	> 100 µM	> 100 µM	> 100 µM	> 100 µM	> 100 µM	> 100 µM	> 100 µM	> 100 µM	> 100 µM			
CC(=O)c1ccc2[nH]c(/C=C/c3ccc([N+](=O)[O-])cc3)nc2c1		1.7 µM												

Structure (SMILES)	CC50 [1]	EC50 [2]	CC50 [3]	EC50 [4]	EC50 [5]	CC50 [6]	EC50 [7]	EC50 [8]	EC50 [9]	EC50 [10]	EC50 [11]	EC50 [12]	CC50 at 96 h [13]	EC50 [14]
C/C(=N\O)c1ccc2[nH]c(-c3ccc(C(F)(F)F)cc3)nc2c1	55 µM	> 55 µM												
COc1ccc(-c2nc3cc(/C(C)=N/NC(N)=O)ccc3[nH]2)cc1	25 µM	11 µM												
C/C(=N\O)c1ccc2[nH]c(-c3ccc(Cl)cc3)nc2c1	37 µM	18 µM	33 µM	> 33 µM									20 µM	> 20 µM
C/C(=N\NC(N)=O)c1ccc2[nH]c(-c3ccccc3)nc2c1	> 100 µM	50 µM	> 100 µM	> 100 µM	> 100 µM	> 100 µM	> 100 µM	> 100 µM	> 100 µM	> 100 µM	> 100 µM	> 100 µM		
C/C(=N\NC(N)=O)c1ccc2[nH]c(C3CCCCC3)nc2c1	> 100 µM	44 µM	> 100 µM	> 100 µM	> 100 µM	> 100 µM	> 100 µM	> 100 µM	> 100 µM	> 100 µM	> 100 µM	> 100 µM		
Nc1ccc(-c2nc3cc(Cl)ccc3[nH]2)c2ccccc12				27 µM										
Nc1ccc(-c2nc3cc(Cl)c(Cl)cc3[nH]2)c2ccccc12				16 µM										
C/C(=N\NC(N)=O)c1ccc2c(c1)nc(-c1ccc(Cl)cc1)n2C1CCCCC1	> 100 µM	> 100 µM	> 100 µM	> 100 µM	> 100 µM	> 100 µM	> 100 µM	> 100 µM	> 100 µM	> 100 µM	> 100 µM	> 100 µM		
CC(=O)c1ccc2[nH]c(-c3ccc(C(F)(F)F)cc3)nc2c1	> 100 µM	15 µM	> 100 µM	> 100 µM	> 100 µM	> 100 µM	> 100 µM	> 100 µM	> 100 µM	> 100 µM	> 100 µM	> 100 µM		
COc1ccc(-c2nc3cc(/C(C)=N/NC(N)=O)ccc3n2C2CCCCC2)cc1	54 µM	> 54 µM												
COc1ccc(-c2nc3cc(/C(C)=N/O)ccc3[nH]2)cc1	44 µM	> 44 µM	44 µM	> 44 µM	> 100 µM	> 100 µM	> 100 µM	> 100 µM			> 100 µM			
O=c1cnn([C@@H]2O[C@H](CO)[C@@H](O)[C@H]2O)c(=O)[nH]1 [6-AZAURIDINE]						≥ 12.5 µM			1.2 µM					
C/C(=N\NC(N)=O)c1ccc2[nH]c(-c3ccc(Cl)cc3)nc2c1	> 100 µM	> 100 µM	> 100 µM	> 100 µM	> 100 µM	> 100 µM	> 100 µM	> 100 µM	> 100 µM	> 100 µM	> 100 µM	> 100 µM		
C[C@@]1(O)[C@H](O)[C@@H](CO)O[C@H]1n1cnc2c(=O)[nH]c(N)nc21 [2'-B-METHYL-GUANOSINE]	> 10 µM	1.1 µM	> 10 µM											
CC(=O)c1ccc2[nH]c(-c3ccc(Cl)cc3)nc2c1	> 100 µM	> 100 µM	> 100 µM	> 100 µM	> 100 µM	> 100 µM	> 100 µM	> 100 µM	> 100 µM	> 100 µM	> 100 µM	> 100 µM		
C#C[C@@]1(O)[C@H](O)[C@@H](CO)O[C@H]1n1ccc(N)nc1=O [2'-ETHYNYL-D-CYTIDINE]						> 100 µM	27 µM	23 µM						
